Results on 25 molecules are retold here after ChEMBL document CHEMBL1155941, “Solid-phase synthesis and biological evaluation of a parallel library of 2,3-dihydro-1,5-benzothiazepines” (Bioorg Med Chem, 2008).

Assay [1] relates to Agrobacterium tumefaciens. Description: Inhibition of Agrobacterium tumefaciens-induced tumor growth in potato tuber disk after 21 days. In kind it is functional, organism-based. An outline of the steps: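 Potato disk bioassay: red-skinned potatoes surface-sterilized in 0.1% HgCl₂. Disks were inoculated with a 48-h culture of A. tumefaciens AT-10 containing test sample at 10, 100 or 1000 ppm. Tumors were counted under a dissecting microscope, with tests run in replicate. Percent inhibition came from the average tumor count per sample versus control; IC₅₀ was calculated by a literature procedure.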

Assay [2] has as its system Agrobacterium tumefaciens. Description: Inhibition of Agrobacterium tumefaciens-induced tumor growth in potato tuber disk at 1000 ppm after 21 days.
The target of the next assay is Acetylcholinesterase (Homo sapiens, UniProt P22303). Description: Inhibition of AchE.
Assay [3] deals with Agrobacterium tumefaciens. Description: Inhibition of Agrobacterium tumefaciens-induced tumor growth in potato tuber disk at 100 ppm after 21 days.
Assay [4] has as its system Agrobacterium tumefaciens. Description: Inhibition of Agrobacterium tumefaciens-induced tumor growth in potato tuber disk at 10 ppm after 21 days.
Another assay addresses Cholinesterase (Homo sapiens, UniProt P06276). Description: Inhibition of BchE. An outline of the steps:
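Ellman-type assay: enzyme, DTNB and test compound (dissolved in EtOH) were mixed in sodium phosphate buffer pH 8.0 and incubated 15 min at 25 °C. Reactions were run in triplicate. % inhibition = (E–S)/E × 100, where E is enzyme activity without compound. IC50 was derived from inhibition across increasing compound concentrations.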

Another assay has as its system Klebsiella aerogenes. Description: Antimicrobial activity against Enterobacter aerogenes ATCC 13048 assessed as inhibition zone diameter after 24 hrs by agar well diffusion method. The format is functional. An outline of the steps:
(§1)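 Agar well diffusion: broth culture of about 10⁶ CFU/ml mixed into nutrient agar at 45 °C and poured into plates. 8-mm wells received test sample at 1 mg/ml in DMSO. DMSO was the negative control and roxithromycin (1 mg/ml) the positive control. Triplicate plates were incubated 37 °C, 24 h. Complete-inhibition zone diameter (mm) was measured, with growth inhibition referenced to roxithromycin.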
On the technique in general: A growth-free zone around the sample is the usual read-out of agar diffusion tests.

Assay [5] concerns Bordetella bronchiseptica. Description: Antimicrobial activity against Bordetella bronchiseptica ATCC 4617 assessed as inhibition zone diameter after 24 hrs by agar well diffusion method. The format is functional. An outline of the steps:
as §1

A further assay deals with Escherichia coli. Description: Antimicrobial activity against Escherichia coli ATCC 1522 assessed as inhibition zone diameter after 24 hrs by agar well diffusion method. The format is functional. An outline of the steps:
as §1

For assay [6], the system named is Salmonella enterica subsp. enterica. Description: Antimicrobial activity against Salmonella setubal ATCC 19196 assessed as inhibition zone diameter after 24 hrs by agar well diffusion method. In kind it is functional, Salmonella enterica subsp. enterica serovar Setubal. An outline of the steps: as §1
For another assay, the system named is Micrococcus luteus. Description: Antimicrobial activity against Micrococcus luteus assessed as inhibition zone diameter after 24 hrs by agar well diffusion method. The format is functional. An outline of the steps:
as §1

Cholinesterase, sequence (P06276 whole entry): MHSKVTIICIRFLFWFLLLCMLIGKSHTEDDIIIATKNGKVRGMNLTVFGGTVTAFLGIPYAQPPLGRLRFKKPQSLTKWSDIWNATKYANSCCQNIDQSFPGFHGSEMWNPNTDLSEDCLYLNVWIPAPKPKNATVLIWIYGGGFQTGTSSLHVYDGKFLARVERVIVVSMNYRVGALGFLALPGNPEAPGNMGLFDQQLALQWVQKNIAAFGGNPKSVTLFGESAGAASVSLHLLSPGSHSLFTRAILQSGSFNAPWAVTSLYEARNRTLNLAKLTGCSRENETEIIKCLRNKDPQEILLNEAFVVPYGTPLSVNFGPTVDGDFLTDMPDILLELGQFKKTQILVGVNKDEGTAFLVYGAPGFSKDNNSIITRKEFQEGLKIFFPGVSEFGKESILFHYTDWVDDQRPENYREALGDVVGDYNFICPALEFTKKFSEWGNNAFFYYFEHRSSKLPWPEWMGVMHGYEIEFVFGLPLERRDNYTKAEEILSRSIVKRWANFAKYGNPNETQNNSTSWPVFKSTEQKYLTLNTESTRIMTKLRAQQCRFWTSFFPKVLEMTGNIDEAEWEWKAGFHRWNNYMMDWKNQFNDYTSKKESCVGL
Acetylcholinesterase, sequence (P22303 whole entry): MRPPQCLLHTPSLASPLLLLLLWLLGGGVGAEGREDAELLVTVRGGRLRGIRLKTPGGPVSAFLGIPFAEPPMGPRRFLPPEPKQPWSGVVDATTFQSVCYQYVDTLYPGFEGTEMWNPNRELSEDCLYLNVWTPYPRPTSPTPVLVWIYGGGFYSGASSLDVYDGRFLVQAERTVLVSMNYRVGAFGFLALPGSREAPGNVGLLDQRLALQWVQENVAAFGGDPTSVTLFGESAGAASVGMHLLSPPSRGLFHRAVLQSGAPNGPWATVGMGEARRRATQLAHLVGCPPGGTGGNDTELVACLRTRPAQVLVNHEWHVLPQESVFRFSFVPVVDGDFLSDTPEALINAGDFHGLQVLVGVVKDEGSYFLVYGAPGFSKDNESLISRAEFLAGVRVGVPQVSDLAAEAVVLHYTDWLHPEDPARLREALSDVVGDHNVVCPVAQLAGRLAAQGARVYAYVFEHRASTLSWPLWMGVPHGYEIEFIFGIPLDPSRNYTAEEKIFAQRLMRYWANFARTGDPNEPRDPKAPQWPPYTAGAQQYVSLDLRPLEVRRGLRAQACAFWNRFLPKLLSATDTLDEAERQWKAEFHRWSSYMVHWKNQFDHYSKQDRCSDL

In assay [1], `COc1ccccc1/C=C/C(=O)c1cccc(O)c1` came in with an IC50 of 3.1 ppm.
In turn, `COc1ccc(/C=C/C(=O)c2cccc(O)c2)cc1OC` showed an IC50 in [1] of 5.8 ppm.
`Oc1cccc(C2=Nc3ccccc3SC(c3ccccc3)C2)c1` (centres undefined): the “inhibition (INH)” value in [2] was 100%; in assay [3], 97.8%; in assay [4] it was 72.3%. Further, the IC50 at Acetylcholinesterase was 40 µM; in [1], 5.41 ppm; against Cholinesterase, 1420 µM.
As for `COc1ccccc1C1CC(c2cccc(O)c2)=Nc2ccccc2S1` (centres undefined), the “inhibition (INH)” value in assay [2] amounted to 98.5%; in assay [3], 87.1%; in [4] it was 81.42%. In addition, the results for the IC50 (in [1]; at Cholinesterase) were 7.06 ppm and 4.65 µM, respectively.
`COc1ccc(C2CC(c3cccc(O)c3)=Nc3ccccc3S2)cc1` (centres undefined): the “inhibition (INH)” value was determined as 100% in assay [2], 78.7% in assay [3] and 57.4% in assay [4]. For the same molecule, the IC50 in assay [1] turned out to be 4.69 ppm.
With `Oc1cccc(C2=Nc3ccccc3SC(c3ccc(Br)cc3)C2)c1` (centres undefined), the “inhibition (INH)” value in assay [2] is 85.1%; in [3], 63.8%; in [4], 21.2%. This molecule gave an IC50 in [1] of 61.5 ppm.
Consider `COc1ccc(C2CC(c3cccc(O)c3)=Nc3ccccc3S2)cc1OC` (centres undefined), for which the “inhibition (INH)” value is 100% in assay [2], 82.7% in [3] and 70.2% in assay [4]. Also, the IC50 was 8.23 ppm in assay [1] and 19.7 µM against Cholinesterase.
For `Cc1ccc(C2CC(c3cccc(O)c3)=Nc3ccccc3S2)cc1` (centres undefined), the “inhibition (INH)” value in [2] is given as 87.2%; in [3], 72.3%; in [4], 65.9%. For the same molecule, the values for the IC50 (against Acetylcholinesterase; in assay [1]; on Cholinesterase) were 49.4 µM, 30.7 ppm and 75.2 µM, respectively.
For `Oc1cccc(C2=Nc3ccccc3SC(c3cccnc3)C2)c1` (centres undefined), the “inhibition (INH)” value is reported as 51% in assay [2], 38.2% in assay [3] and 29.7% in assay [4]. This molecule had an IC50 in assay [1] of 926.2 ppm.
For `Oc1cccc(C2=Nc3ccccc3SC(c3ccncc3)C2)c1` (centres undefined), the “inhibition (INH)” value in assay [2] is 100%; in assay [3], 80%; in assay [4], 55.1%. Moreover, in assay [1], the IC50 is recorded as 6.1 ppm.
Take `Oc1cccc(C2=Nc3ccccc3SC(c3cccs3)C2)c1` (centres undefined): the “inhibition (INH)” value was 100% in assay [2], 100% in [3] and 87.2% in assay [4]. Besides, the values for the IC50 (against Acetylcholinesterase; in [1]; on Cholinesterase) were 5.9 µM, 4.8 ppm and 3.97 µM, respectively.
Take `Oc1cccc(C2=Nc3ccccc3SC(c3ccc(Br)s3)C2)c1` (centres undefined): the figures for the “inhibition (INH)” value in assay [2], in assay [3] and in assay [4] were 92.8%, 91.4% and 80.3%, respectively. In [1], this molecule had an IC50 of 11.2 ppm.
As to `Oc1cccc(C2=Nc3ccccc3SC(c3ccc(Cl)cc3)C2)c1` (centres undefined), the “inhibition (INH)” value in [2] came out at 74.4%; in [3] it was 68%; in assay [4], 51.93%. Moreover, the IC50 amounted to 18.8 µM against Acetylcholinesterase, 9 ppm in [1] and 79.6 µM against Cholinesterase.
Consider `Oc1cccc(C2=Nc3ccccc3SC(c3ccc(F)cc3)C2)c1` (centres undefined), for which the “inhibition (INH)” value turned out to be 40.4% in assay [2], 34% in assay [3] and 25.5% in [4]. This molecule also came in with an IC50 in [1] of 1232 ppm.
On to `CN(C)c1ccc(C2CC(c3cccc(O)c3)=Nc3ccccc3S2)cc1` (centres undefined), for which the “inhibition zone (IZ)” value came to 11 mm with Klebsiella aerogenes; 9 mm in assay [5]; 11 mm with Escherichia coli; 9 mm in [6]; 10 mm with Micrococcus luteus. Further, the “inhibition (INH)” value in [2] amounted to 100%; in assay [3], 44.6%; in assay [4] it was 38.2%. Moreover, the IC50 in [1] was determined as 192.5 ppm; at Cholinesterase, 34.4 µM.
Take `Oc1cccc(C2=Nc3ccccc3SC(c3cccc(O)c3)C2)c1` (centres undefined): the figures for the “inhibition (INH)” value in assay [2], in [3] and in [4] were 100%, 48.9% and 36.1%, respectively. In addition, the IC50 at Acetylcholinesterase turned out to be 71.1 µM; in [1] it was 179.3 ppm; at Cholinesterase, 4.7 µM.
For `Oc1cccc(C2=Nc3ccccc3SC(c3ccccc3Cl)C2)c1` (centres undefined), the results for the “inhibition (INH)” value in assay [2], in [3] and in assay [4] were 95.7%, 93.6% and 74.4%, respectively. For the same molecule, the IC50 in assay [1] turned out to be 6.94 ppm.
For `COc1cccc(C2CC(c3cccc(O)c3)=Nc3ccccc3S2)c1` (centres undefined) the same measures were 100%, 84.2%, 67.142% and 3.28 ppm.
Take `O=[N+]([O-])c1cccc(C2CC(c3cccc(O)c3)=Nc3ccccc3S2)c1` (centres undefined): the “inhibition (INH)” value in assay [2] is 100%; in assay [3], 57.4%; in assay [4], 42.5%. The same molecule registered an IC50 in assay [1] of 26.2 ppm. Further, in the assay with Micrococcus luteus, the “inhibition zone (IZ)” value is listed as 10 mm.
For `Oc1cccc(C2=Nc3ccccc3SC(c3cccc(Cl)c3)C2)c1` (centres undefined), the “inhibition (INH)” value in assay [2] is listed as 93.6%; in assay [3], 80.8%; in assay [4] it was 68%. For the same molecule, the IC50 in assay [1] was 14.01 ppm; on Cholinesterase, 29.4 µM. In addition, the “inhibition zone (IZ)” value in the assay with Micrococcus luteus is on record as 11.5 mm.
For the molecule `Oc1cccc(C2=Nc3ccccc3SC(c3ccccc3F)C2)c1` (centres undefined), the results for the “inhibition (INH)” value in [2], in assay [3] and in assay [4] were 91.4%, 40.4% and 31.9%, respectively. In addition, the IC50 stood at 70.6 µM at Acetylcholinesterase and 295.5 ppm in assay [1].
`Oc1ccc(C2CC(c3cccc(O)c3)=Nc3ccccc3S2)cc1` (centres undefined): the “inhibition (INH)” value worked out at 100% in assay [2], 48.9% in assay [3] and 27.6% in assay [4]. The same molecule came in with an IC50 in [1] of 237.9 ppm.
For the molecule `COc1cc(C2CC(c3cccc(O)c3)=Nc3ccccc3S2)ccc1O` (centres undefined), the “inhibition zone (IZ)” value in the assay on Klebsiella aerogenes is on record as 11 mm; in [5], 10 mm; with Escherichia coli, 9.5 mm; in assay [6], 10 mm; in the assay on Micrococcus luteus, 10 mm. Further, the “inhibition (INH)” value was 95.7% in assay [2], 40.4% in [3] and 36.1% in [4]. The same molecule gave an IC50 in assay [1] of 247.3 ppm.
For `CC[C@H]1OC(=O)[C@H](C)[C@@H](O[C@H]2C[C@@](C)(OC)[C@@H](O)[C@H](C)O2)[C@H](C)[C@@H](O[C@@H]2O[C@H](C)C[C@H](N(C)C)[C@H]2O)[C@](C)(O)C[C@@H](C)/C(=N\OCOCCOC)[C@H](C)[C@@H](O)[C@]1(C)O` [ROXITHROMYCIN], the “inhibition zone (IZ)” value in the assay on Klebsiella aerogenes worked out at 12 mm; in assay [5], 13 mm; with Escherichia coli, 14 mm; in [6] it was 12 mm; with Micrococcus luteus it was 15 mm.
In [1], `CC[C@]1(O)C[C@H]2CN(CCc3c([nH]c4ccccc34)[C@@](C(=O)OC)(c3cc4c(cc3OC)N(C=O)[C@H]3[C@@](O)(C(=O)OC)[C@H](OC(C)=O)[C@]5(CC)C=CCN6CC[C@]43[C@@H]65)C2)C1` [VINCRISTINE] returned an IC50 of 0.003 ppm.
